Usually IC50 stands for the point on the concentration scale where inhibition reaches its midpoint. For orientation: half-life means the time needed for the level to fall by half in the phase considered. Usually GI50 stands for the concentration that inhibits growth by half. By inhibition is commonly meant the percentage by which the read-out fell short of the control. By Papp B→A is commonly meant how fast a substance crosses the layer from the basolateral side. The term Papp A→B denotes how fast a substance crosses the layer from the apical side.

The text below walks through data of ChEMBL document CHEMBL4304770, “Discovery of Irreversible Inhibitors Targeting Histone Methyltransferase, SMYD3” (ACS Med Chem Lett, 2019).

SMILES strings stand for the structures. Active and inactive are the calls of the source.

Series [1] concerns the target T1, Histone-lysine N-methyltransferase SMYD3 (Homo sapiens, UniProt Q9H7B4).
T1 sequence (Q9H7B4 whole entry): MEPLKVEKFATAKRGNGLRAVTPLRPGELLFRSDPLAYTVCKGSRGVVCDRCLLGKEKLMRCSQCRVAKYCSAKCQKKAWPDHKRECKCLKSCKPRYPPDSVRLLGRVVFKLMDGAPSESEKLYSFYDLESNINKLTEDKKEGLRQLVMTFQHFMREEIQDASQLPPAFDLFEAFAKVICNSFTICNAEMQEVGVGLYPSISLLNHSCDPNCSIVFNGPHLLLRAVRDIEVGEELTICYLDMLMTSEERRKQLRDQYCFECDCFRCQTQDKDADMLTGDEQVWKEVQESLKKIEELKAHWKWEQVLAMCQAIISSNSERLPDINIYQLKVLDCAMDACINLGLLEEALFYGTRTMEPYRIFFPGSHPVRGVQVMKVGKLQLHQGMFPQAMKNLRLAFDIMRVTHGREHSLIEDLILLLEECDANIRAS
As to the kind of experiment: Inhibition of SMYD3 (unknown origin) using MAP3K2 peptide as substrate pretreated for 30 mins followed by substrate addition and measured after 30 mins by MTase Glo reagent based luminescence assay. In short, it runs like this:
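SMYD3 IC50 values taken as mean of duplicate experiments.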

Series [2] is described as follows: GSH reactivity in pH 7.4 phosphate buffer assessed as pseudo first -order rate constant at 0.25 mM in presence of glutathione by HPLC-MS analysis. The following applies: pH 7.4, 250 µM. The series is classed as physicochemical.
Series [3] is described as follows: Apparent intrinsic clearance in mouse liver microsomes measured upto 60 mins by LC-MS/MS analysis. The series is classed as ADME, Microsome. The following applies: 1 h. A general note: Microsomes from liver hold many membrane-bound enzymes, among them those of drug oxidation.
Series [4] is described as follows: Metabolic stability in mouse liver microsomes assessed as half life preincubated for 5 mins followed by NADPH addition measured upto 60 mins by LC-MS/MS analysis. In kind it is ADME, Microsome.
Series [5] is described as follows: Metabolic stability in human liver microsomes assessed as half life preincubated for 5 mins followed by NADPH addition measured upto 60 mins by LC-MS/MS analysis. In kind it is ADME, Microsome.
Series [6] is described as follows: Apparent intrinsic clearance in human liver microsomes measured upto 60 mins by LC-MS/MS analysis. The series is classed as ADME, Microsome. The following applies: 1 h.
Series [7] concerns the target T2, Histone-lysine N-methyltransferase SMYD3 (Homo sapiens) (UniProt Q9H7B4).
T2 sequence (whole entry): T1 sequence (Q9H7B4 whole entry)
As to the kind of experiment: Inhibition of SMYD3 in human HepG2 cells assessed as inhibition of cell proliferation incubated for 3 days by CellTiter-Glo luminescent assay. The series is classed as cell-based. In general terms: In ATP-based viability assays light output follows the ATP content of the culture.

The target in series [8] is T1, Histone-lysine N-methyltransferase SMYD3. The experiment in a line: Irreversible inhibition of SMYD3 (unknown origin) using MAP3K2 peptide as substrate pretreated for 5 mins followed by substrate addition and measured after 60 mins by MTase Glo reagent based luminescence assay.
Series [9] has as its target T2, Histone-lysine N-methyltransferase SMYD3 (Homo sapiens). The experiment in a line: Irreversible inhibition of SMYD3 (unknown origin) using MAP3K2 peptide as substrate assessed as Kinact pretreated for 5 mins followed by substrate addition and measured after 60 mins by MTase Glo reagent based luminescence assay.
For series [10] the target is unchanged. As to the kind of experiment: Irreversible inhibition of SMYD3 (unknown origin) using MAP3K2 peptide as substrate assessed as kinact/Ki ratio pretreated for 5 mins followed by substrate addition and measured after 60 mins by MTase Glo reagent based luminescence assay.
For series [11] the target is unchanged. As to the kind of experiment: Inhibition of SMYD3 in human HepG2 cells assessed as decrease in MAP3K2 methylation at 20 uM incubated for 24 hrs by cIEF based immunoassay relative to control. In kind it is cell-based. A digest of the protocol:
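HepG2 cells exposed to 20 μM for 24 h, DMSO control. MAP3K2-me2/me3 quantified by capillary isoelectric focusing in a nanofluidic proteomic immunoassay. Levels expressed relative to DMSO-treated cells.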

Series [12] has the same target. As to the kind of experiment: Inhibition of SMYD3 in human HepG2 cells assessed as inhibition of anchorage-independent colony formation in 3D culture cells incubated for 1 to 2 weeks by thiazolyl blue tetrazolium bromide based. In kind it is cell-based.
The subject of another series is HepG2. As to the kind of experiment: Downregulation of SMYD3 in human HepG2 cells at 5 to 20 uM incubated for 24 hrs by Western blot analysis. The series is classed as functional. A digest of the protocol: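 SMYD3 protein in HepG2 cells probed by Western blot after exposure at 5 and 20 μM, with DMSO control for comparison.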
In general terms: A western blot detects proteins with antibodies after separation by electrophoresis.

A short description of series [13]: Apparent permeability across basolateral to apical side in human Caco2 cells by LC-MS/MS analysis. The series is classed as ADME, cell-based. The following applies: Caco-2.
Series [14] is described as follows: Apparent permeability across apical to basolateral side in human Caco2 cells by LC-MS/MS analysis. In kind it is ADME, cell-based. The following applies: Caco-2.

Consider `CCCOC(=O)N1CCN(C(=O)c2ccc3c(Cl)c4c(nc3c2)CCCC4)CC1`, for which the IC50 in [1] came to 0.37 µM.

Take `NCCOC(=O)N1CCN(C(=O)c2ccc3c(Cl)c4c(nc3c2)CCCC4)CC1`: the IC50 in series [1] turned out to be 132 µM.

Turning to `CCCOC(=O)N1CCN(C(=O)c2ccc3c(Cl)c4c(nc3c2)CC(CN)CC4)[C@@H](C)C1` (stereo partly drawn), the IC50 in series [1] is 0.067 µM. Also, in series [2], the K is 0.5 ×10⁻³ /min.

Regarding `CCCOC(=O)N1CCN(C(=O)c2ccc3c(Cl)c4c(nc3c2)CCCC4)[C@H](C)C1`, the half-inhibitory concentration (IC50) in [1] was 0.25 µM.

Take `CCOC(=O)N1CCN(C(=O)c2ccc3c(Cl)c4c(nc3c2)CCCCC4)CC1`: the IC50 in series [1] came to 20.4 µM.

For the compound `CCOC(=O)N1CCN(C(=O)c2ccc3c(Cl)c4c(nc3c2)CCCC4)CC1`, the IC50 in [1] came out at 4.78 µM. The “CLH(app)” value is 245 uL/min/mL in series [3] and 107 uL/min/mL in [6]. The results for the half-life in [4] and in series [5] were 4 min and 9 min, respectively. In addition, the concentration for 50% growth inhibition (GI50) in [7] is > 100 µM.

As for `CCCOC(=O)N1CCN(C(=O)c2ccc3c(Cl)cc(-c4ccccc4)nc3c2)CC1`, the Ki in series [8] stood at 3.9 µM. Also, in series [1], the IC50 was determined as 0.3 µM. Besides, the entries for the “CLH(app)” value in [3] and in series [6] were 70 uL/min/mL and 28 uL/min/mL, respectively. The half-life in series [4] turned out to be 13 min; in [5], 33 min. The Kinact in series [9] was 0.193 min⁻¹. Also, in series [7], the GI50 is > 100 µM. Besides, the Ratio in series [10] is 833 M⁻¹ s⁻¹.

In the case of `CCCOC(=O)N1CCN(C(=O)c2ccc3ccc(-c4ccccc4)nc3c2)C[C@H]1C`, the IC50 in series [1] is > 250 µM. Moreover, the GI50 is 60.8 µM in [7] and > 10 µM in series [12]. The inhibition result in series [11] was “inactive”.

Regarding `NCCCC(=O)N1CCN(C(=O)c2ccc3c(Cl)c4c(nc3c2)CCCC4)CC1`, in series [1], the IC50 was > 750 µM.

With `CCCOC(=O)N1CCN(C(=O)c2ccc3c(Cl)ccnc3c2)CC1`, the entries for the “CLH(app)” value in series [3] and in series [6] were 750 uL/min/mL and 23 uL/min/mL, respectively. Further, the half-life amounted to 1 min in series [4] and 40 min in series [5].

Turning to `CCCOC(=O)N1CCN(C(=O)c2ccc3c(Cl)cc(-c4ccc(C(=O)NC)cc4)nc3c2)CC1`, the Ki in [8] was 3.06 µM. Moreover, the “CLH(app)” value in [3] turned out to be 20 uL/min/mL; in series [6] it was 53 uL/min/mL. For the same compound, the figures for the half-life in [4] and in [5] were 46 min and 17 min, respectively. The Kinact in series [9] turned out to be 0.127 min⁻¹. In addition, the GI50 in series [7] is > 100 µM. Moreover, in series [10], the Ratio is 692 M⁻¹ s⁻¹.

As to `CCOC(=O)N1CCN(C(=O)c2ccc3c(Cl)c4c(nc3c2)CCC4)CC1`, the 50% inhibitory concentration (IC50) in series [1] came to 30.5 µM.

With `CCCOC(=O)N1CCN(C(=O)c2ccc3c(Cl)c4c(nc3c2)CCCC4)[C@@H](C)C1`, the IC50 in [1] amounted to 0.14 µM.

Take `CCCOC(=O)N1CCN(C(=O)c2ccc3c(Cl)cc(-c4ccc(C5(N)CC5)cc4)nc3c2)C[C@H]1C`: in series [8], the Ki is 0.44 µM. Moreover, the IC50 in [1] was 0.0117 µM. In addition, the “CLH(app)” value is reported as 13 uL/min/mL in series [3] and 20 uL/min/mL in series [6]. The half-life worked out at 52 min in series [4] and 35 min in series [5]. Further, in the series with HepG2, the “inhibition (INH)” value is listed as 50%. In addition, the Kinact in series [9] was determined as 0.055 min⁻¹. For the same compound, the concentration for 50% growth inhibition (GI50) in series [7] is 17.7 µM; in [12] it was 1.04 µM. The inhibition in series [11] worked out at 66%. The Ratio in [10] turned out to be 2110 M⁻¹ s⁻¹.

As to `CCCOC(=O)N1CCN(C(=O)c2ccc3c(Cl)c4c(nc3c2)CC(CN)CC4)CC1` (stereo not drawn), in [13], the Papp B→A was determined as 16.2 ×10⁻⁶ cm/s. Moreover, the apical-to-basolateral permeability (Papp A→B) in [14] is 4.43 ×10⁻⁶ cm/s.

Consider `CCCOC(=O)N1CCN(C(=O)c2ccc3c(Cl)cc(-c4ccc(OC)cc4)nc3c2)CC1`, for which the entries for the “CLH(app)” value in series [3] and in series [6] were 43 uL/min/mL and 32 uL/min/mL, respectively. The results for the half-life in series [4] and in [5] were 22 min and 28 min, respectively. Besides, the GI50 in series [7] is > 100 µM.

Consider `CCCOC(=O)N1CCN(C(=O)c2ccc3c(Cl)c4c(nc3c2)CCCC4)C(C)C1` (racemic), for which, in series [2], the K is on record as 0.8 ×10⁻³ /min.

Consider `C=CC(=O)Nc1cccc(OC)c1`, for which, in series [2], the K came to 3.4 ×10⁻³ /min.

With `CCOC(=O)N1CCN(C(=O)c2ccc3c(C)c4c(nc3c2)CCCC4)CC1`, the concentration for half-maximal inhibition (IC50) in series [1] was > 750 µM.

As for `CCCOC(=O)N1CCN(C(=O)c2ccc3c(Cl)cc(-c4ccccc4)nc3c2)C[C@H]1C`, the IC50 in [1] is 0.17 µM. In addition, the entries for the “CLH(app)” value in series [3] and in series [6] were 58 uL/min/mL and 43 uL/min/mL, respectively. In addition, the results for the half-life in series [4] and in series [5] were 16 min and 21 min, respectively. Besides, the GI50 in [7] worked out at 24.4 µM; in [12], 0.79 µM. The inhibition in [11] was 55%.

On to `CCCCOC(=O)N1CCN(C(=O)c2ccc3c(Cl)c4c(nc3c2)CCCC4)CC1`, for which the half-maximal inhibitory concentration (IC50) in series [1] came out at 0.36 µM.

Consider `COC(=O)N1CCN(C(=O)c2ccc3c(Cl)c4c(nc3c2)CCCC4)CC1`, for which the IC50 in series [1] amounted to 123 µM.

For `CCOC(=O)N1CCN(C(=O)c2ccc3cc4c(nc3c2)CCCC4)CC1`, the IC50 in [1] was > 750 µM.

For the compound `CCCOC(=O)N1CCN(C(=O)c2ccc3c(Cl)cc(-c4ccc(C)cc4)nc3c2)CC1`, in series [1], the half-maximal inhibitory concentration (IC50) came out at 0.37 µM. Moreover, the “CLH(app)” value in series [3] was determined as 22 uL/min/mL; in [6], 26 uL/min/mL. Also, the half-life in series [4] came to 41 min; in series [5], 36 min.
